Assay results published in ChEMBL document CHEMBL1687901 (J Med Chem, 2011).
In brackets after ≈: the same amount, converted by molar mass.

Columns and labels:
[1] = system: Escherichia coli; experiment: Antibacterial activity against Escherichia coli ATCC 25922 by CLSI M07-A8 method; type: functional
[2] = system: Escherichia coli; experiment: Inhibition of protein synthesis in Escherichia coli S30 extract by coupled transcription/translation assay; type: functional
Procedure, shortened: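 Coupled transcription/translation used an E. coli S30 extract with a firefly luciferase reporter. Compounds were diluted in water and tested as a three-point titration in duplicate. Reactions ran 1 h at 37 °C and were stopped on ice for 5 min, then luciferase substrate was added and luminescence read. Percent inhibition was calculated against uninhibited controls averaged per plate, and IC50 derived.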

[3] = system: Streptococcus pneumoniae; experiment: Antibacterial activity against tetracycline-resistant Streptococcus pneumoniae isolate 160 harboring tet(M) gene by CLSI M07-A8 method; type: functional
Procedure, shortened: (§1)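 MICs were determined by CLSI broth microdilution in freshly prepared cation-adjusted Mueller Hinton broth, kept at 4 °C before use. Defibrinated horse blood was added as appropriate. Runs met QC ranges for comparator antibiotics with ATCC quality control strains.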

[4] = system: Streptococcus pneumoniae; experiment: Antibacterial activity against Streptococcus pneumoniae ATCC 49619 by CLSI M07-A8 method; type: functional
[5] = system: Klebsiella pneumoniae; experiment: Antibacterial activity against Klebsiella pneumoniae ATCC 13883 by CLSI M07-A8 method; type: functional
[6] = system: Staphylococcus aureus; experiment: Antibacterial activity against tetracycline-resistant Staphylococcus aureus isolate 161 harboring tet(M) gene by CLSI M07-A8 method; type: functional; procedure, shortened: as §1
[7] = system: Escherichia coli; experiment: Antibacterial activity against tetracycline-resistant Escherichia coli isolate 155 harboring tet(A) gene by CLSI M07-A8 method; type: functional
Procedure, shortened: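 MICs were determined by CLSI broth microdilution in freshly prepared cation-adjusted Mueller Hinton broth, kept at 4 °C before use. Defibrinated horse blood was added as appropriate. The highest concentration tested was 32 μg/mL. Runs met QC ranges for comparator antibiotics with ATCC quality control strains.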

[8] = system: Staphylococcus aureus; experiment: Antibacterial activity against tetracycline-resistant Staphylococcus aureus isolate 158 harboring tet(K) gene by CLSI M07-A8 method; type: functional; procedure, shortened: as §1
[9] = system: Staphylococcus aureus; experiment: Antibacterial activity against wild type Staphylococcus aureus Smith ATCC 13709 by CLSI M07-A8 method; type: functional
[10] = system: Staphylococcus aureus; experiment: Antibacterial activity against Staphylococcus aureus by CLSI M07-A8 method; type: functional
[11] = AUC in Sprague-Dawley rat at 1 mg/kg, iv and 10 mg/kg, po; type: ADME, organism-based; conditions: plasma
[12] = system: Streptococcus pneumoniae; experiment: Antibacterial activity against Streptococcus pneumoniae by CLSI M07-A8 method; type: functional
[13] = system: Haemophilus influenzae; experiment: Antibacterial activity against Haemophilus influenzae by CLSI M07-A8 method; type: functional
[14] = system: Staphylococcus aureus; experiment: Antibacterial activity against Staphylococcus aureus ATCC 13709 infected in iv dosed mouse septicemia model assessed as mouse protection after 48 hrs; type: functional; conditions: ATCC 13709, iv, read-out: PD50
Procedure, shortened: (§2)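 Mice were challenged intraperitoneally with bacteria mixed with 5% mucin. For S. aureus ATCC 13709 (Smith) the inoculum was 2.1 × 10^6 cfu/mouse, and for E. coli ATCC 25922 it was 2.0 × 10^7 cfu/mouse. PD50 in mg/kg was calculated from survival at 48 h.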

[15] = system: Escherichia coli; experiment: Antibacterial activity against Escherichia coli ATCC 25922 infected in iv dosed mouse septicemia model assessed as mouse protection after 48 hrs; type: functional; conditions: ATCC 25922, iv, read-out: PD50; procedure, shortened: as §2
[16] = system: Escherichia coli; experiment: Antibacterial activity against Escherichia coli by CLSI M07-A8 method; type: functional
[17] = Clearance in Sprague-Dawley rat at 1 mg/kg, iv and 10 mg/kg, po; type: ADME, organism-based; conditions: in vivo
[18] = Half life in Sprague-Dawley rat at 1 mg/kg, iv and 10 mg/kg, po; type: ADME, organism-based; conditions: in vivo
[19] = system: Rattus norvegicus; experiment: Oral bioavailability in Sprague-Dawley rat at 1 mg/kg, iv and 10 mg/kg, po; type: ADME, organism-based; conditions: in vivo
[20] = in vivo; conditions: Sprague-Dawley, rat, iv, 1 mg/kg

| Compound | MIC [1] | IC50 [2] | MIC [3] | MIC [4] | MIC [5] | MIC [6] | MIC [7] | MIC [8] | MIC [9] | also measured |
| --- | --- | --- | --- | --- | --- | --- | --- | --- | --- | --- |
| CCCNc1nc(N(C)C)c2c(c1O)C(=O)C1=C(O)[C@]3(O)C(=O)C(C(N)=O)=C(O)[C@@H](N(C)C)[C@@H]3C[C@@H]1C2.Cl.Cl | 32 µg/mL | 3.4 µg/mL | > 32 µg/mL | 8 µg/mL | > 32 µg/mL | > 32 µg/mL | > 32 µg/mL | – | – | – |
| CN(C)[C@@H]1C(O)=C(C(N)=O)C(=O)[C@@]2(O)C(O)=C3C(=O)c4c(O)c(N)nc(Cl)c4C[C@H]3C[C@@H]12 | 0.25 µg/mL (≈ 0.538 µM) | 1.1 µg/mL (≈ 2.37 µM) | 4 µg/mL (≈ 8.6 µM) | 0.016 µg/mL (≈ 0.0344 µM) | 0.5 µg/mL (≈ 1.08 µM) | 4 µg/mL (≈ 8.6 µM) | > 32 µg/mL | 8 µg/mL (≈ 17.2 µM) | 0.016 µg/mL (≈ 0.0344 µM) | – |
| CN(C)CC(C)(C)CNc1nc(Cl)c2c(c1O)C(=O)C1=C(O)[C@]3(O)C(=O)C(C(N)=O)=C(O)[C@@H](N(C)C)[C@@H]3C[C@@H]1C2.Cl | 0.5 µg/mL | 0.7 µg/mL | 0.125 µg/mL | 0.016 µg/mL | 2 µg/mL | 2 µg/mL | 8 µg/mL | 0.125 µg/mL | 0.5 µg/mL | MIC50 [10]: 0.125 µg/mL; MIC90 [10]: 2 µg/mL; AUC [11]: 4870 ng·h/mL; MIC [12]: ≤ 0.016 µg/mL; MIC50 [12]: ≤ 0.016 µg/mL; MIC90 [12]: 0.063 µg/mL; MIC50 [13]: 1 µg/mL; MIC90 [13]: 1 µg/mL; ED50 [14]: 0.36 mg/kg; ED50 [15]: 17 mg/kg; MIC50 [16]: 1 µg/mL; MIC90 [16]: 4 µg/mL; clearance [17]: 3.37 mL/min/kg; half-life [18]: 4.3 h; F [19]: 0.8%; Vd [20]: 1.26 L/kg |
| CCCNc1nc(Cl)c2c(c1O)C(=O)C1=C(O)[C@]3(O)C(=O)C(C(N)=O)=C(O)[C@@H](N(C)C)[C@@H]3C[C@@H]1C2.Cl.Cl.Cl | – | 5.3 µg/mL | 4 µg/mL | 0.25 µg/mL | 8 µg/mL | 1 µg/mL | 16 µg/mL | 0.5 µg/mL | 0.063 µg/mL | – |
| CN(C)[C@@H]1C(O)=C(C(N)=O)C(=O)[C@@]2(O)C(O)=C3C(=O)c4c(O)cccc4[C@@](C)(O)[C@H]3C[C@@H]12 [TETRACYCLINE] | – | – | – | 0.25 µg/mL (≈ 0.563 µM) | – | – | > 32 µg/mL | – | – | MIC50 [10]: 0.125 µg/mL (≈ 0.281 µM); MIC90 [10]: > 64 µg/mL; MIC [12]: 0.125 µg/mL (≈ 0.281 µM); MIC [13]: 0.25 µg/mL (≈ 0.563 µM); ED50 [14]: 0.35 mg/kg; ED50 [15]: 17 mg/kg; MIC90 [16]: > 64 µg/mL |
| CN(C)c1nc(NC(=O)CNC(C)(C)C)c(O)c2c1C[C@H]1C[C@H]3[C@H](N(C)C)C(O)=C(C(N)=O)C(=O)[C@@]3(O)C(O)=C1C2=O.Cl | 32 µg/mL | 0.71 µg/mL | 4 µg/mL | 4 µg/mL | > 32 µg/mL | 32 µg/mL | > 32 µg/mL | 8 µg/mL | 16 µg/mL | – |
| CCCNc1nc(F)c2c(c1O)C(=O)C1=C(O)[C@]3(O)C(=O)C(C(N)=O)=C(O)[C@@H](N(C)C)[C@@H]3C[C@@H]1C2.Cl.Cl | 2 µg/mL | 2.8 µg/mL | 4 µg/mL | 4 µg/mL | 8 µg/mL | 2 µg/mL | 16 µg/mL | 0.25 µg/mL | 0.25 µg/mL | – |
| CN(C)[C@@H]1C(O)=C(C(N)=O)C(=O)[C@@]2(O)C(O)=C3C(=O)c4c(O)c(N)nc(F)c4C[C@H]3C[C@@H]12.Cl.Cl | 0.25 µg/mL | 0.93 µg/mL | 2 µg/mL | 0.063 µg/mL | 1 µg/mL | 2 µg/mL | > 32 µg/mL | 8 µg/mL | 0.063 µg/mL | – |
| CN(C)[C@@H]1C(O)=C(C(N)=O)C(=O)[C@@]2(O)C(O)=C3C(=O)c4c(O)c(NC(=O)CNC(C)(C)C)nc(Cl)c4C[C@H]3C[C@@H]12.Cl.Cl.Cl | 4 µg/mL | 0.78 µg/mL | 16 µg/mL | 1 µg/mL | 8 µg/mL | 32 µg/mL | > 32 µg/mL | 32 µg/mL | 2 µg/mL | – |
| CN(C)[C@@H]1C(O)=C(C(N)=O)C(=O)[C@@]2(O)C(O)=C3C(=O)c4c(O)cnc(Cl)c4C[C@H]3C[C@@H]12.Cl | 2 µg/mL | – | 32 µg/mL | 1 µg/mL | 4 µg/mL | 32 µg/mL | > 32 µg/mL | 32 µg/mL | 1 µg/mL | – |
| CC(C)CCNc1nc(Cl)c2c(c1O)C(=O)C1=C(O)[C@]3(O)C(=O)C(C(N)=O)=C(O)[C@@H](N(C)C)[C@@H]3C[C@@H]1C2.Cl.Cl.Cl | > 32 µg/mL | – | 32 µg/mL | 8 µg/mL | > 32 µg/mL | 2 µg/mL | > 32 µg/mL | 0.25 µg/mL | 0.25 µg/mL | – |
| CN(C)[C@@H]1C(O)=C(C(N)=O)C(=O)[C@@]2(O)C(O)=C3C(=O)c4c(O)c(NC(=O)CNC(C)(C)C)nc(F)c4C[C@H]3C[C@@H]12.Cl.Cl | 8 µg/mL | 0.36 µg/mL | 8 µg/mL | 2 µg/mL | 16 µg/mL | 16 µg/mL | > 32 µg/mL | 16 µg/mL | 4 µg/mL | – |
| Cc1ncc2c(c1O)C(=O)C1=C(O)[C@]3(O)C(=O)C(C(N)=O)=C(O)[C@@H](N(C)C)[C@@H]3C[C@@H]1C2.Cl.Cl | 8 µg/mL | – | 16 µg/mL | 1 µg/mL | 8 µg/mL | 32 µg/mL | > 32 µg/mL | 32 µg/mL | 4 µg/mL | – |
| CC(C)OCCNc1nc(Cl)c2c(c1O)C(=O)C1=C(O)[C@]3(O)C(=O)C(C(N)=O)=C(O)[C@@H](N(C)C)[C@@H]3C[C@@H]1C2.Cl.Cl.Cl | 8 µg/mL | – | 4 µg/mL | 0.031 µg/mL | 16 µg/mL | 2 µg/mL | > 32 µg/mL | 0.25 µg/mL | 0.5 µg/mL | – |
| CN(C)CCCNc1nc(Cl)c2c(c1O)C(=O)C1=C(O)[C@]3(O)C(=O)C(C(N)=O)=C(O)[C@@H](N(C)C)[C@@H]3C[C@@H]1C2.Cl | 8 µg/mL | 0.58 µg/mL | 4 µg/mL | 1 µg/mL | 16 µg/mL | 8 µg/mL | > 32 µg/mL | 2 µg/mL | 2 µg/mL | – |
